Measured values taken from ChEMBL document CHEMBL3580589, “Discovery of Quinazoline-Based Fluorescent Probes to α1-Adrenergic Receptors” (ACS Med Chem Lett, 2015).
Calls of active or inactive are those of the source. The rule behind the calls is not given here.

Experiments:
[1] = target: T1, Alpha-1D adrenergic receptor (Homo sapiens) (UniProt P25100); test: Binding affinity to alpha-1D adrenergic receptor (unknown origin) transfected in HEK293A cells at 10 nM after 5 mins by DiD dye-based confocal microscopic analysis; type: cell-based; details: HEK293-A
T1 sequence (whole entry): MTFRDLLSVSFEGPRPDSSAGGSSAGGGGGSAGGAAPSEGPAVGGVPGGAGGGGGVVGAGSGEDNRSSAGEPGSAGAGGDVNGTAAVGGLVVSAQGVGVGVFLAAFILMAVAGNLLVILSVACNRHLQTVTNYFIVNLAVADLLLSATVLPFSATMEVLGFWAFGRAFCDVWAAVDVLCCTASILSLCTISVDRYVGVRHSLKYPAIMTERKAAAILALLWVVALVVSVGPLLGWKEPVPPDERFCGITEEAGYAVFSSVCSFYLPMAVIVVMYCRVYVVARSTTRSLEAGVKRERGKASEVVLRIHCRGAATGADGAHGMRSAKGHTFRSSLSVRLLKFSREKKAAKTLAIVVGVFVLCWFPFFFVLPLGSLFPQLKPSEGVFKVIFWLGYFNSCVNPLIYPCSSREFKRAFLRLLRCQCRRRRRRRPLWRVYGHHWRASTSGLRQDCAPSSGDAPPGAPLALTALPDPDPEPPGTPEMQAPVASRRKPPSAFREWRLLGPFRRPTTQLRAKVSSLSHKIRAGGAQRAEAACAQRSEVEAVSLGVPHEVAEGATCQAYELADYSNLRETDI
In short: (§1)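 α1A-AR- or α1D-AR-transfected HEK293A cells, or untransfected HEK293A cells as the receptor-free control, were incubated with the probe plus DiD (red, colocalization) for 5 min at 37 °C. Probe signal was compared with the DiD-stained surface for subcellular localization by fluorescence microscopy.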

[2] = target: T2, Alpha-1B adrenergic receptor (Homo sapiens, UniProt P35368); test: Displacement of [3H]-Prazosin from human alpha-1B adrenergic receptor transfected in CHO cell membranes after 2 hrs by microplate scintillation counting analysis
T2 sequence (P35368 whole entry): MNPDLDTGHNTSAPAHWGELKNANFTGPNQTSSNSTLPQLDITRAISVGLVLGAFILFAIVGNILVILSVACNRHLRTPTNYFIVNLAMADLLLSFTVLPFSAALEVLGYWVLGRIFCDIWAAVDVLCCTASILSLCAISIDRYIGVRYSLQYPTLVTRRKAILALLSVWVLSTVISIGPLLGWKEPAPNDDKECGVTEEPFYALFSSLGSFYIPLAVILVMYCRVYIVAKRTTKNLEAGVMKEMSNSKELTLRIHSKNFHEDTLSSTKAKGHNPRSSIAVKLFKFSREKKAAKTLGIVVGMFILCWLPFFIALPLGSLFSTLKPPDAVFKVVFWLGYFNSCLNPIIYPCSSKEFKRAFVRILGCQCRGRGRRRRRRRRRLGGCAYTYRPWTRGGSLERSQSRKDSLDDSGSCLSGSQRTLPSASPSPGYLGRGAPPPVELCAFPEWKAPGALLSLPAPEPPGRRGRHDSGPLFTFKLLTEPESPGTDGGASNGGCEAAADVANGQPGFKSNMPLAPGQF
In short: (§2)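 Radioligand competition binding used [3H]prazosin on membranes from CHO cells transfected with human cloned α1A-, α1B- or α1D-adrenoceptors.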

[3] = Drug uptake in HEK293A cells at 10 nM after 5 mins by DiD dye-based confocal microscopic analysis; type: ADME, cell-based; details: human, hek293-a, 0.01 µM; in short: as §1
[4] = target: T1, Alpha-1D adrenergic receptor (Homo sapiens); test: Binding affinity to alpha-1D adrenergic receptor (unknown origin) transfected in HEK293A cells at 10 nM after 5 mins by DiD dye-based confocal microscopic analysis in presence of alpha1 adrenergic receptor antagonist tamsulosin; type: cell-based; details: HEK293-A
In short: (§3)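 Transfected HEK293A cells expressing α1A-AR or α1D-AR were incubated with the probe, DiD and tamsulosin as competing α1-AR antagonist for 5 min at 37 °C. Fluorescence labelling was imaged by confocal microscopy.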

[5] = target: T3, Alpha-1A adrenergic receptor (Homo sapiens, UniProt P35348); test: Displacement of [3H]-Prazosin from human alpha-1A adrenergic receptor transfected in CHO cell membranes after 2 hrs by microplate scintillation counting analysis; in short: as §2
T3 sequence (P35348 whole entry): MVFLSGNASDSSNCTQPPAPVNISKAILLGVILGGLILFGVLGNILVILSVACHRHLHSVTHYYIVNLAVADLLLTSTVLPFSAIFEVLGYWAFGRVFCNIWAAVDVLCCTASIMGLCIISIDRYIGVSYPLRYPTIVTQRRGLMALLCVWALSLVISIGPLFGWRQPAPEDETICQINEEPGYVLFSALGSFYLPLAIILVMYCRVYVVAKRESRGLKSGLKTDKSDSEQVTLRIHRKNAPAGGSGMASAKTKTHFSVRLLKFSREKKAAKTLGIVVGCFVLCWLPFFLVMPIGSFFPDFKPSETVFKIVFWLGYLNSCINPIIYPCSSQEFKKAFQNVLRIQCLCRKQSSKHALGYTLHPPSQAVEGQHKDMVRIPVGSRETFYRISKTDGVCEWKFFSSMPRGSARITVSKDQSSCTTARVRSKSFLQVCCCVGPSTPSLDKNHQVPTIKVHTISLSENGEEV

[6] = Cytotoxicity against HEK293A cells transfected with alpha-1D adrenergic receptor assessed as cell viability by sulforhodamine B assay; type: cell-based; details: Homo sapiens, HEK293-A
In short: (§4)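 Standard sulforhodamine B colorimetric assay in HEK293A cells stably transfected with α1A-AR or α1D-AR.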

[7] = target: T1, Alpha-1D adrenergic receptor (Homo sapiens); test: Binding affinity to alpha-1D adrenergic receptor (unknown origin) transfected in HEK293 cells at 20 nM after 20 mins by flow cytometric analysis; type: cell-based
[8] = target: T4, Alpha-1D adrenergic receptor (Homo sapiens, UniProt P25100); test: Displacement of [3H]-Prazosin from human alpha-1D adrenergic receptor transfected in CHO cell membranes after 2 hrs by microplate scintillation counting analysis; in short: as §2
T4 sequence (P25100 whole entry): T1 sequence (whole entry)

[9] = Cytotoxicity against HEK293A cells transfected with alpha-1A adrenergic receptor assessed as cell viability by sulforhodamine B assay; type: cell-based; details: Homo sapiens, HEK293-A; in short: as §4
[10] = target: T1, Alpha-1D adrenergic receptor (Homo sapiens); test: Binding affinity to alpha-1D adrenergic receptor (unknown origin) transfected in HEK293A cells at 50 nM after 5 mins by DiD dye-based confocal microscopic analysis in presence of alpha1 adrenergic receptor antagonist tamsulosin; type: cell-based; details: HEK293-A; in short: as §3
[11] = target: T5, Alpha-1A adrenergic receptor (Homo sapiens) (UniProt P35348); test: Binding affinity to alpha-1A adrenergic receptor (unknown origin) transfected in HEK293A cells at 50 nM after 5 mins by DiD dye-based confocal microscopic analysis in presence of alpha1 adrenergic receptor antagonist tamsulosin; type: cell-based; details: HEK293-A; in short: as §3
T5 sequence (whole entry): T3 sequence (P35348 whole entry)

[12] = target: T6, Adrenergic receptor alpha-1 (Homo sapiens) (UniProt P35348+P25100+P35368); test: Binding affinity to alpha-1 adrenergic receptor in human PC3 cells at 1 uM measured 30 mins post wash out by fluorescence assay in presence of doxazosin; type: cell-based; details: PC-3
In short: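 PC-3 cells were co-incubated with the probe at 1 μM and doxazosin at 10 μM for 30 min at 37 °C, then washed immediately. Displacement of labelling was imaged by fluorescence microscopy.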

[13] = target: T1, Alpha-1D adrenergic receptor (Homo sapiens); test: Binding affinity to alpha-1D adrenergic receptor (unknown origin) transfected in HEK293A cells at 50 nM after 5 mins by DiD dye-based confocal microscopic analysis; type: cell-based; details: HEK293-A; in short: as §1
[14] = test system: HepG2; test: Drug uptake in human HepG2 cells expressing low level of alpha-1 adrenergic receptor at 1 uM measured 30 mins post wash out by fluorescence assay; type: ADME, cell-based; details: hepg2, 0.5 h
In short: (§5)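 PC-3 or HepG2 cells were incubated with the probe at 1 μM for 30 min at 37 °C, then washed immediately. Labelling was imaged by fluorescence microscopy, with background adjusted.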

[15] = Drug uptake in HEK293A cells at 50 nM after 5 mins by DiD dye-based confocal microscopic analysis; type: ADME, cell-based; details: human, hek293-a, 0.05 µM; in short: as §1
[16] = target: T5, Alpha-1A adrenergic receptor (Homo sapiens); test: Binding affinity to alpha-1A adrenergic receptor (unknown origin) transfected in HEK293A cells at 50 nM after 5 mins by DiD dye-based confocal microscopic analysis; type: cell-based; details: HEK293-A; in short: as §1
[17] = target: T6, Adrenergic receptor alpha-1 (Homo sapiens); test: Binding affinity to alpha-1 adrenergic receptor in human PC3 cells at 1 uM measured 30 mins post wash out by fluorescence assay; type: cell-based; details: PC-3; in short: as §5
[18] = Drug uptake in cytoplasm of HEK293A cells transfected with alpha-1D adrenergic receptor at 50 nM measured 5 mins post wash out by DiD dye-based confocal microscopic analysis; type: ADME, cell-based; details: human, hek293-a, 0.05 µM; in short: as §1
[19] = target: T1, Alpha-1D adrenergic receptor (Homo sapiens); test: Binding affinity to alpha-1D adrenergic receptor (unknown origin) transfected in HEK293A cells at 15 nM measured 5 mins post wash out by DiD dye-based confocal microscopic analysis in presence of alpha1 adrenergic receptor antagonist tamsulosin; type: cell-based; details: HEK293-A
In short: (§6)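 α1A-AR- or α1D-AR-transfected HEK293A cells were incubated with the probe at 15 nM, DiD and tamsulosin at 300 nM as competitor for 5 min at 37 °C. Cells were washed immediately and imaged by confocal microscopy at identical exposure.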

[20] = target: T1, Alpha-1D adrenergic receptor (Homo sapiens); test: Binding affinity to alpha-1D adrenergic receptor (unknown origin) transfected in HEK293A cells at 15 nM measured 5 mins post wash out by DiD dye-based confocal microscopic analysis; type: cell-based; details: HEK293-A
In short: (§7)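 HEK293A cells stably transfected with α1A-AR or α1D-AR, or untransfected HEK293A cells, were incubated with the probe at 15 nM plus the membrane dye DiD for 5 min at 37 °C. Cells were washed immediately and imaged by confocal fluorescence microscopy at identical exposure times.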

[21] = Drug uptake in plasma membrane of HEK293A cells transfected with alpha-1D adrenergic receptor at 50 nM measured 5 mins post wash out by DiD dye-based confocal microscopic analysis; type: ADME, cell membranes; details: human, hek293-a, 0.05 µM; in short: as §1
[22] = Drug uptake in HEK293A cells at 15 nM measured 5 mins post wash out by DiD dye-based confocal microscopic analysis; type: ADME, cell-based; details: human, hek293-a, 0.015 µM; in short: as §7
[23] = Drug uptake in plasma membrane of HEK293A cells transfected with alpha-1A adrenergic receptor at 50 nM measured 5 mins post wash out by DiD dye-based confocal microscopic analysis; type: ADME; details: human, hek293-a, 0.05 µM; in short: as §1
[24] = target: T5, Alpha-1A adrenergic receptor (Homo sapiens); test: Binding affinity to alpha-1A adrenergic receptor (unknown origin) transfected in HEK293A cells at 15 nM measured 5 mins post wash out by DiD dye-based confocal microscopic analysis; type: cell-based; details: HEK293-A; in short: as §7
[25] = target: T5, Alpha-1A adrenergic receptor (Homo sapiens); test: Binding affinity to alpha-1A adrenergic receptor (unknown origin) transfected in HEK293A cells at 15 nM measured 5 mins post wash out by DiD dye-based confocal microscopic analysis in presence of alpha1 adrenergic receptor antagonist tamsulosin; type: cell-based; details: HEK293-A; in short: as §6

| IC50 [2] [nM] | Ki [2] [nM] | IC50 [5] [nM] | Ki [5] [nM] | IC50 [8] [nM] | Ki [8] [nM] | SMILES | IC50 [6] [nM] | IC50 [9] [nM] | further results |
| --- | --- | --- | --- | --- | --- | --- | --- | --- | --- |
| 1.2 | 0.1 | 0.6 | 0.3 | 2.2 | 0.4 | CCN(CC)c1ccc2cc(-n3cc(C(=O)N4CCN(c5nc(N)c6cc(OC)c(OC)cc6n5)CC4)nn3)c(=O)oc2c1 | 32000 | 12000 | Activity [1]: Active; Drug uptake [3]: Active; Activity [4]: inactive; Activity [7]: Active |
| 16.3 | 7.3 | 8.8 | 4.7 | 34 | 20.7 | COc1cc2nc(N3CCN(C(=S)Nc4ccc(-c5c6ccc(=O)cc-6oc6cc(O)ccc56)c(C(=O)O)c4)CC3)nc(N)c2cc1OC | > 100000 | > 100000 | Activity [10]: inactive; Activity [11]: inactive; Activity [12]: inactive; Activity [13]: Active; Drug uptake [14]: Active; Drug uptake [15]: Active; Activity [16]: Active; Activity [17]: Active |
| < 5 | – | 3.9 | 2.1 | < 5 | – | COc1cc2nc(N3CCN(C(=O)c4cc5ccc(O)cc5oc4=O)CC3)nc(N)c2cc1OC | > 100000 | > 100000 | Drug uptake [18]: Active; Activity [19]: inactive; Activity [20]: Active; Drug uptake [21]: Active; Drug uptake [22]: Active; Drug uptake [23]: Active; Activity [24]: Active; Activity [25]: inactive |
